SENP8 block-1 = SENP8 (human) protease inhibition; recombinant SENP8, Nedd8 substrate fluorescence; inhibition, % at 20 µM; actives 0.64% (n = 360,000); Q96LD8; in the data active = inhibition mostly above about 40%, no sharp cut-off; inactive = mostly below about 27%
SENP1 FRET inh = inhibitors of human SENP1 SUMO protease catalytic domain | actives 0.21% (n = 360,000) | recombinant SENP1 catalytic domain, CyPet-SUMO1-YPet FRET cleavage | Q9P0U3 | inhibition, % at 10 µM;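 active = inhibition at least 30% at 10 µM, raw YFP signal under a set limit, fluorescence ratio 0.5 to 1.5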;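 note: 0% = enzyme with DMSO and 100% = no enzyme wells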
Target sequence (Q9P0U3 419-644 limits assumed): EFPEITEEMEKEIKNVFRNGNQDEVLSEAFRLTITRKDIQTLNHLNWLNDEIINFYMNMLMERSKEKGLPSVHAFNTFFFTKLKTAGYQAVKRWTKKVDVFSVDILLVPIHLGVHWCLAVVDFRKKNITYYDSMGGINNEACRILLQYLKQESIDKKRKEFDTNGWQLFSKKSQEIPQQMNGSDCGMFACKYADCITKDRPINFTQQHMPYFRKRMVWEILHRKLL
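Material – human SENP1 catalytic domain · Input – SENP1 enzyme, 20 pM final · Compound dosing – single concentration of 10 µM compound, 0.5% DMSO final · Timing – enzyme reaction for 50 min at room temperature, dark · Measured by – FRET fluorescence in CFP and YFP emission channels · Control set – no-enzyme wells low, DMSO-plus-enzyme wells high control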
CendR NRP1 mod = alters CendR peptide binding to human NRP-1; inhibition, % at 25 µM; actives 0.85% (n = 360,000); O14786; AID 602438; FAM-RPARPAR peptide binding to NRP-1, fluorescence polarization;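 active = inhibition or corrected inhibition above about 18%, plus a signal ratio from 0.5 to 1.5, limit read from the data, passing the limit was not always enough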
SENP6 inh = inhibitors of human SENP6 protease; Q9GZR1; Recombinant SENP6 catalytic domain, aminoluciferin luminescence; inhibition, % at 10 µM; actives 1.8% (n = 330,000); AID 2599;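 active = inhibition above about 50% at the single tested dose, limit read from the data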;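 note: plate controls were DMSO wells with enzyme for no effect and DMSO wells lacking enzyme for full effect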
SENP7 block = blocks the human protease SENP7. Q9BQF6. recombinant SENP7, Z-RLRGG-aminoluciferin luminescence, 40 min. inhibition, % at 5 µM. actives 1.5% (n = 330,000). AID 434973;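 active = inhibition above about 50% at the single test dose, limit read from the data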;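 note: plate controls were DMSO with enzyme for no effect and no enzyme buffer wells for full effect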
Target sequence (Q9BQF6 706-1050 limits assumed): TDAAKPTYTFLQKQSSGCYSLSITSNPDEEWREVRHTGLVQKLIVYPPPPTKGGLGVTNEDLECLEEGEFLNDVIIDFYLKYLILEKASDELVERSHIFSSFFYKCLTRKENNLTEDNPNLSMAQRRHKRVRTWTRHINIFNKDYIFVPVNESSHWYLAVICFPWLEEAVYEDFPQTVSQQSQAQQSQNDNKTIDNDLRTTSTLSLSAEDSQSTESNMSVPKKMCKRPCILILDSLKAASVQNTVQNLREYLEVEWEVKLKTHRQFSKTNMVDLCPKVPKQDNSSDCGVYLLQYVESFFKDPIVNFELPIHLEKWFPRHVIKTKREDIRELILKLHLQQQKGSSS
SENP8 block-2 = blocks the human protease SENP8 | purified SENP8, Z-RLRGG-aminoluciferin cleavage, luminescence | inhibition, % at 10 µM | actives 1.2% (n = 330,000); in the data active = inhibition above about 50%
SENP8 conf = confirmation of human SENP8 protease inhibitors; AID 488912; inhibition, % at 12.5 µM; Recombinant SENP8, Z-RLRGG-aminoluciferin luminescence, 60 min; actives 40% (n = 6,200); shares compounds with SENP7 block;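 active = mean inhibition across replicates above about 50%, limit read from the data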
SENP6 conf = confirmation of human SENP6 protease inhibitors | AID 488915 | shares compounds with SENP7 block | recombinant SENP6, Z-RLRGG-aminoluciferin luminescence | actives 58% (n = 6,200) | inhibition, % at 12.5 µM
SENP7 confirm = human SENP7 inhibition, confirmed; inhibition, % at 12.5 µM; AID 488917; actives 69% (n = 6,200); shares compounds with SENP7 block; recombinant SENP7, Z-RLRGG-aminoluciferin luminescence, 40 min
Casp3 SENP sel = caspase-3 inhibition (SENP selectivity assay); shares compounds with SENP7 block; purified caspase-3, Z-DEVD-aminoluciferin luminescence, 60 min; inhibition, % at 12.5 µM; actives 60% (n = 6,200); AID 488918;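 active = mean inhibition above about 50%, limit read from the data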;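 note: plate controls were enzyme with DMSO for no effect and wells without caspase-3 for full effect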
SENP luc ctr = interferes with luciferase luminescence in SENP counter-screen | shares compounds with SENP7 block | Pre-incubated SENP8/Z-RLRGG-aminoluciferin, luciferase luminescence interference | inhibition, % at 12.5 µM | actives 39% (n = 6,200) | AID 488919;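 active = mean inhibition above about 50% when retested at one dose, limit read from the data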;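 note: plate controls were DMSO wells with completed reaction for no effect and substrate without enzyme for full effect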
An asterisk follows results filed as active. Compounds with a hit are over-represented: about 3.3% of the library has one in this group of screens.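 Rule for the calls, unless noted: active = mean inhibition above about 50% in the one-dose retest (limit read from the data); inactive = the rest.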

COC(=O)Cc1[nH]n(-c2nc3ccccc3s2)c(=O)c1C(C)=O was read as SENP8 block-1 -1.6, SENP1 FRET inh 0.5, CendR NRP1 mod -18.9, SENP6 inh 50.0, SENP7 block 6.4 and SENP8 block-2 21.1.
Screening CC(=O)c1c(CC(=O)O)[nH]n(-c2nc3ccccc3s2)c1=O returned SENP8 block-1 -6.0, SENP1 FRET inh -7.7, CendR NRP1 mod -22.9, SENP6 inh 84.1*, SENP7 block 88.3*, SENP8 block-2 86.6*, SENP8 conf 86.5*, SENP6 conf 83.1*, SENP7 confirm 96.8*, Casp3 SENP sel 95.4* and SENP luc ctr 83.0*.
Screening c1ccc2[nH]c(SCc3ccc(-c4nnco4)cc3)nc2c1 returned SENP8 block-1 36.1, SENP1 FRET inh 0.3, CendR NRP1 mod 3.9, SENP6 inh 72.3*, SENP7 block 71.1*, SENP8 block-2 44.7, SENP8 conf 64.3*, SENP6 conf 61.1*, SENP7 confirm 87.8*, Casp3 SENP sel 81.2* and SENP luc ctr 75.4*.
COc1cccc(-c2cc3nc(-c4ccccc4)cc(=O)n3[nH]2)c1 was read as SENP8 block-1 -328.2, SENP1 FRET inh -6.0, CendR NRP1 mod 7.0, SENP6 inh 87.3*, SENP7 block 51.5*, SENP8 block-2 85.0*, SENP8 conf -8.6, SENP6 conf 84.7*, SENP7 confirm 78.9*, Casp3 SENP sel 84.0* and SENP luc ctr 16.0.
For CCc1nc2c(OCCC3CCCCC3)cccn2c1N(C)C(=O)C(C)C the results were SENP8 block-1 3.0, SENP1 FRET inh -0.8 and CendR NRP1 mod 7.8.
CSc1nnc(C)c(/C=C/Nc2ccc(F)cc2F)n1 was read as SENP8 block-1 0.8, SENP1 FRET inh -26.2, CendR NRP1 mod -11.2, SENP6 inh 2.9, SENP7 block 6.2 and SENP8 block-2 8.4.
`Cc1nc(C(F)(F)F)ccc1C(=O)N1CCC1(C)C(=O)NS(=O)(=O)c1cccc(C#N)c1` (configuration not stated) gave SENP8 block-1 5.5, SENP1 FRET inh 1.4 and CendR NRP1 mod -2.3.
`N/C(=N\OC(=O)c1ccco1)c1ccccn1` gave SENP8 block-1 17.3, SENP1 FRET inh 0.6, CendR NRP1 mod 1.3, SENP6 inh 76.4*, SENP7 block 77.6*, SENP8 block-2 49.2, SENP8 conf 61.9*, SENP6 conf 62.2*, SENP7 confirm 91.0*, Casp3 SENP sel 92.3* and SENP luc ctr 76.0*.
Screening COc1ccc(N=Cc2sc(O)c3ccccc23)cc1 returned SENP8 block-1 -2.8, SENP1 FRET inh -20.0, CendR NRP1 mod 124.0, SENP6 inh 61.5*, SENP7 block 69.8*, SENP8 block-2 79.2*, SENP8 conf 92.9*, SENP6 conf 92.2*, SENP7 confirm 99.9*, Casp3 SENP sel 73.2* and SENP luc ctr 81.4*.
COc1ccc(/C(N)=N/OC(=O)c2ccco2)cc1 was read as SENP8 block-1 16.7, SENP1 FRET inh -0.5, CendR NRP1 mod 7.7, SENP6 inh 91.1*, SENP7 block 24.2, SENP8 block-2 83.5*, SENP8 conf 89.4*, SENP6 conf 89.8*, SENP7 confirm 98.4*, Casp3 SENP sel 90.7* and SENP luc ctr 86.1*.
For OC(c1ccc(Cl)c(F)c1)c1ncc(-c2cccc3ccccc23)[nH]1 (configuration not stated) the results were SENP8 block-1 -327.9, SENP1 FRET inh 1.0 and CendR NRP1 mod -13.4.
Screening CCC(COC)Oc1cc(NCc2ccccc2)c2ncn(C(C)C)c2c1 (configuration not stated) returned SENP8 block-1 10.9, SENP1 FRET inh -60.0, CendR NRP1 mod 2.0, SENP6 inh 83.7*, SENP7 block 73.1*, SENP8 block-2 76.8*, SENP8 conf 41.6, SENP6 conf 71.1*, SENP7 confirm 22.7, Casp3 SENP sel 4.8 and SENP luc ctr -3.3.
CCN(CC(=O)c1c(N)n(C)c(=O)n(C)c1=O)c1cccc2ccccc12 was read as SENP8 block-1 -279.2, SENP1 FRET inh -18.5, CendR NRP1 mod 3.6, SENP6 inh 84.2*, SENP7 block 29.0, SENP8 block-2 53.7*, SENP8 conf 12.4, SENP6 conf 11.6, SENP7 confirm 7.4, Casp3 SENP sel -3.5 and SENP luc ctr -3.4.
For CCc1ccc(C2CC(c3ccco3)=NN2S(C)(=O)=O)cc1 (configuration not stated) the results were SENP8 block-1 21.8, SENP1 FRET inh -8.5, CendR NRP1 mod -52.5, SENP6 inh 93.6*, SENP7 block 92.4*, SENP8 block-2 89.2*, SENP8 conf 96.3*, SENP6 conf 96.9*, SENP7 confirm 101.7*, Casp3 SENP sel 95.8* and SENP luc ctr 92.5*.
`O=C(COc1ccc(Cl)cc1Cl)Nc1ccccn1` gave SENP8 block-1 9.6, SENP1 FRET inh -1.1, CendR NRP1 mod -4.5, SENP6 inh -9.5, SENP7 block 99.7*, SENP8 block-2 97.8*, SENP8 conf 96.1*, SENP6 conf 97.8*, SENP7 confirm 100.7*, Casp3 SENP sel 96.0* and SENP luc ctr 80.3*.
Screening COc1ccccc1N(CC(=O)NCCSCc1ccccc1)S(=O)(=O)c1ccccc1 returned SENP8 block-1 9.6, SENP1 FRET inh 1.7 and CendR NRP1 mod 1.9.
Screening CCCN(Cc1cc(=O)[nH]c2ccccc12)C(=O)CC returned SENP8 block-1 -28.6, SENP1 FRET inh 0.1, CendR NRP1 mod -5.7, SENP6 inh 97.7*, SENP7 block 3.8, SENP8 block-2 -7.0, SENP8 conf 5.2, SENP6 conf 3.1, SENP7 confirm -5.5, Casp3 SENP sel -4.2 and SENP luc ctr -10.0.
Screening O=C(O)c1ccc2c(c1)OCCCO2 returned SENP8 block-1 18.2, SENP1 FRET inh 1.7, CendR NRP1 mod 3.5, SENP6 inh -12.8, SENP7 block -2.9 and SENP8 block-2 -3.3.
`CCn1c(=O)n(CC)c2cc(N3CCCC3)c(NC(=O)c3ccccc3F)cc21` gave SENP8 block-1 -2.9, SENP1 FRET inh -0.5, CendR NRP1 mod 5.9, SENP6 inh -6.1, SENP7 block 1.3 and SENP8 block-2 0.5.

High-throughput results from PubChem.
